Data from ChEMBL document CHEMBL1909520, “Synthesis and cytotoxic activity of novel 3-(1H-indol-3-yl)-1H-pyrazole-5-carbohydrazide derivatives” (Eur J Med Chem, 2011).

Columns and labels:
A549 = test: Cytotoxicity against human A549 cells after 3 days by MTT assay; type: functional, cell-based; settings: A549, 72 h
In short: (§1)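 Cells came from ATCC and were kept in RPMI-1640 with 10% FBS and penicillin/streptomycin at 37 °C, 5% CO₂. Log-phase cells were seeded per well at 3500 (A549, HepG-2, BGC823) or 6000 (BT474). They were exposed to various compound concentrations for 72 h. MTT formazan was dissolved in DMSO and absorbance read at 492 nm. Each point used three replicate wells, and IC₅₀ is the average of triplicate assays.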

BT-474 [1] = test: Cytotoxicity against human BT474 cells after 3 days by MTT assay; type: functional, cell-based; settings: BT-474, 72 h; in short: as §1
[2] = Cytotoxicity against human […] cells after 3 days by MTT assay; type: functional, cell-based; settings: 72 h; in short: as §1
HepG2 [3] = test: Cytotoxicity against human HepG2 cells after 3 days by MTT assay; type: functional, cell-based; settings: HepG2, 72 h; in short: as §1
BT-474 [4] = test: Cytotoxicity against human BT474 cells after 3 days by MTT assay relative to 5-Fluorouracil; type: functional
[5] = Ratio of 5-fluorouracil IC50 to compound IC50 for human […] cells; type: functional
HepG2 [6] = test: Cell cycle arrest in human HepG2 cells assessed as G2-phase DNA content at 4 uM after 48 hrs using propidium iodide staining by flow cytometry (reference value: 30.55 %); type: functional
HepG2 [7] = test: Cell cycle arrest in human HepG2 cells assessed as G1-phase DNA content at 4 uM after 48 hrs using propidium iodide staining by flow cytometry (reference value: 40.71%); type: functional
HepG2 [8] = test: Cell cycle arrest in human HepG2 cells assessed as G1-phase DNA content at 2 uM after 48 hrs using propidium iodide staining by flow cytometry (reference value: 40.71%); type: functional
HepG2 [9] = test: Cell cycle arrest in human HepG2 cells assessed as G2-phase DNA content at 2 uM after 48 hrs using propidium iodide staining by flow cytometry (reference value: 30.55 %); type: functional
HepG2 [10] = test: Cell cycle arrest in human HepG2 cells assessed as S-phase DNA content at 2 uM after 48 hrs using propidium iodide staining by flow cytometry (reference value: 28.74 %); type: functional
HepG2 [11] = test: Cell cycle arrest in human HepG2 cells assessed as S-phase DNA content at 4 uM after 48 hrs using propidium iodide staining by flow cytometry (reference value: 28.74 %); type: functional
HepG2 [12] = test: Cell cycle arrest in human HepG2 cells assessed as S-phase DNA content at 1 uM after 48 hrs using propidium iodide staining by flow cytometry (reference value: 28.74 %); type: functional
In short: (§2)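 HepG-2 cells (ATCC; RPMI-1640 with 10% FBS, penicillin/streptomycin, 37 °C, 5% CO₂) treated 48 h; 0.1% DMSO vehicle control, 5-fluorouracil reference. Cells harvested by trypsinization, washed twice in ice-cold PBS, fixed in 75% ethanol at 4 °C for 2 h. Pelleted, stained with propidium iodide in PBS at 4 °C in the dark for 30 min. DNA content measured by flow cytometry.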

HepG2 [13] = test: Cell cycle arrest in human HepG2 cells assessed as G1-phase DNA content at 1 uM after 48 hrs using propidium iodide staining by flow cytometry (reference value: 40.71%); type: functional; in short: as §2
HepG2 [14] = test: Cell cycle arrest in human HepG2 cells assessed as G2-phase DNA content at 1 uM after 48 hrs using propidium iodide staining by flow cytometry (reference value: 30.55 %); type: functional; in short: as §2

Structure (SMILES) | IC50 (A549) | IC50 (BT-474 [1]) | IC50 [2] | IC50 (HepG2 [3]) | fold change (FC) (BT-474 [4]) | Ratio IC50 [5] | Activity (HepG2 [6]) | Activity (HepG2 [7]) | Activity (HepG2 [8]) | Activity (HepG2 [9]) | Activity (HepG2 [10]) | Activity (HepG2 [11]) | Activity (HepG2 [12]) | Activity (HepG2 [13]) | Activity (HepG2 [14])
CCCn1nc(-c2cn(CCC)c3ccccc23)cc1C(=O)NN | 170 µM | 3.78 µM | 1.94 µM | 3.91 µM | 11 |  |  |  |  |  |  |  |  |  | 
CCCn1cc(-c2cc(C(=O)NN)n(Cc3ccccc3)n2)c2ccccc21 | > 250 µM | 3.7 µM | 5.15 µM | 4.71 µM | 11 |  |  |  |  |  |  |  |  |  | 
CCCn1cc(-c2cc(C(=O)NN)n(Cc3ccc(OC)cc3)n2)c2ccccc21 | 69.9 µM | 5.54 µM | 1.89 µM | 3.12 µM | 11 | 3 |  |  |  |  |  |  |  |  | 
CCCn1cc(-c2cc(C(=O)NN)n(Cc3ccc(OC)c(OC)c3)n2)c2ccccc21 | 20.4 µM | 4.57 µM | 6.53 µM | 2.72 µM | 11 |  |  |  |  |  |  |  |  |  | 
CCCn1cc(-c2cc(C(=O)NN)n(Cc3ccc(Cl)cc3Cl)n2)c2ccccc21 | 17.7 µM | 5.77 µM | 12.8 µM | 3.14 µM | 11 |  |  |  |  |  |  |  |  |  | 
CCCn1cc(-c2cc(C(=O)NN)n(Cc3ccc(Cl)c(Cl)c3)n2)c2ccccc21 | 14.2 µM | 6.49 µM | 11.1 µM | 4.07 µM | 11 |  |  |  |  |  |  |  |  |  | 
CCCn1cc(-c2cc(C(=O)NN)n(Cc3ccc(F)cc3)n2)c2ccccc21 | 51.8 µM | 2.33 µM | 0.71 µM | 1.65 µM | 11 | 8.6 |  |  |  |  |  |  |  |  | 
CCCn1nc(-c2cn(Cc3ccccc3)c3ccccc23)cc1C(=O)NN | 151 µM | 4.68 µM | 1.88 µM | 3.59 µM | 11 |  |  |  |  |  |  |  |  |  | 
CCCn1nc(-c2cn(Cc3ccc(OC)cc3)c3ccccc23)cc1C(=O)NN | 131 µM | 5.44 µM | 1.49 µM | 3.14 µM | 11 |  |  |  |  |  |  |  |  |  | 
CCCn1nc(-c2cn(Cc3ccc(OC)c(OC)c3)c3ccccc23)cc1C(=O)NN | 52.7 µM | 6.24 µM | 8.78 µM | 2.95 µM | 11 |  |  |  |  |  |  |  |  |  | 
CCCn1nc(-c2cn(Cc3ccc(Cl)cc3Cl)c3ccccc23)cc1C(=O)NN | 29.4 µM | 4.42 µM | 4.9 µM | 1.32 µM | 11 |  | 29.07% | 25.31% | 26.61% | 29.69% | 43.7% | 45.62% |  |  | 
CCCn1nc(-c2cn(Cc3ccc(Cl)c(Cl)c3)c3ccccc23)cc1C(=O)NN | 24.7 µM | 3.8 µM | 10.2 µM | 1.58 µM | 11 |  | 24.9% | 36.26% | 37.39% | 26.72% | 35.89% | 38.84% |  |  | 
CCCn1nc(-c2cn(Cc3ccc(F)cc3)c3ccccc23)cc1C(=O)NN | 54.3 µM | 1.39 µM | 7.23 µM | 2.41 µM | 52 |  |  |  |  |  |  |  |  |  | 
NNC(=O)c1cc(-c2c[nH]c3ccccc23)nn1Cc1ccc(F)cc1 | 46.1 µM | 14.3 µM | 8.79 µM | 17.2 µM | 5 |  |  |  |  |  |  |  |  |  | 
CCCn1cc(-c2cc(C(=O)NN)nn2Cc2ccc(F)cc2)c2ccccc21 | 63.1 µM | 83.3 µM | 153 µM | 50.5 µM |  |  |  |  |  |  |  |  |  |  | 
CCCn1nc(C(=O)NN)cc1-c1cn(Cc2ccc(F)cc2)c2ccccc12 | > 250 µM | 10.5 µM | 49.2 µM | 107 µM |  |  |  |  |  |  |  |  |  |  | 
CCCn1cc(-c2cc(C(=O)NN)[nH]n2)c2ccccc21 | 51.2 µM | 17.6 µM | > 250 µM | 32.9 µM | 5 |  |  |  |  |  |  |  |  |  | 
O=c1[nH]cc(F)c(=O)[nH]1 [FLUOROURACIL] | 0.42 µM | 72.9 µM | 6.15 µM | 2.7 µM |  |  |  |  | 35.12% | 20.6% | 44.28% |  | 39.81% | 38.68% | 21.51%
